Source: ChEMBL document CHEMBL2203006, “Design, synthesis and pharmacological evaluation of 4-(piperazin-1-yl methyl)-N₁-arylsulfonyl indole derivatives as 5-HT₆ receptor ligands” (Bioorg Med Chem Lett, 2012)
pIC50, pKi: −log10 of the molar value. Calls of active or inactive are those of the source. No cut-off for these calls is given here.

Assays:
[1] = AUCt in Wistar rat at 10 mg/kg, po; type: ADME, organism-based; set-up: dose 10 mg/kg, route oral; settings: plasma
Outline: (§1)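 Fasted male Wistar rats were dosed orally at 10 mg/kg in water for injection (10 mL/kg). Parameters come from the plasma concentration-time profile.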

[2] = Oral bioavailability in Wistar rat at 10 mg/kg; type: ADME, organism-based; settings: in vivo; outline: as §1
[3] = Tmax in Wistar rat at 10 mg/kg, po; type: ADME, organism-based; set-up: dose 10 mg/kg, route oral; settings: in vivo; outline: as §1
[4] = Cmax in Wistar rat at 10 mg/kg, po; type: ADME, organism-based; set-up: dose 10 mg/kg, route oral; settings: in vivo; outline: as §1
[5] = Clearance in Wistar rat at 5 to 10 mg/kg, iv; type: ADME, organism-based; set-up: dose 5-10 mg/kg, route intravenous; settings: in vivo
Outline: (§2)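 Fasted male Wistar rats were dosed intravenously in water for injection at 2 mL/kg. Parameters come from the plasma profile.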

[6] = Apparent volume of distribution in Wistar rat at 5 to 10 mg/kg, iv; type: ADME, organism-based; set-up: dose 5-10 mg/kg, route intravenous; settings: in vivo, read-out: Vz; outline: as §2
[7] = Half life in Wistar rat at 5 to 10 mg/kg, iv; type: ADME, organism-based; set-up: dose 5-10 mg/kg, route intravenous; settings: in vivo; outline: as §2
[8] = Drug metabolism in Wistar rat liver microsomes at 2.5 uM after 0.5 hrs; type: ADME, Microsome; settings: read-out: Drug metabolism
[9] = Drug metabolism in human liver microsomes at 2.5 uM after 0.5 hrs; type: ADME, Microsome; settings: read-out: Drug metabolism
Cytochrome P450 2D6 = Cytochrome P450 2D6 (Homo sapiens, UniProt P10635); experiment: Inhibition of CYP2D6 in human liver microsomes using dextromethorphan as substrate after 10 mins in presence of NADPH; type: ADME, Microsome
Cytochrome P450 3A4 = Cytochrome P450 3A4 (Homo sapiens, UniProt P08684); experiment: Inhibition of CYP3A4 in human liver microsomes using midazolam as substrate after 5 mins in presence of NADPH; type: ADME, Microsome
hERG (KCNH2) = hERG (KCNH2) (Homo sapiens, UniProt Q12809); experiment: Inhibition of human ERG at 1 uM by radioligand displacement assay
Sequence of hERG (KCNH2) (Q12809 whole entry): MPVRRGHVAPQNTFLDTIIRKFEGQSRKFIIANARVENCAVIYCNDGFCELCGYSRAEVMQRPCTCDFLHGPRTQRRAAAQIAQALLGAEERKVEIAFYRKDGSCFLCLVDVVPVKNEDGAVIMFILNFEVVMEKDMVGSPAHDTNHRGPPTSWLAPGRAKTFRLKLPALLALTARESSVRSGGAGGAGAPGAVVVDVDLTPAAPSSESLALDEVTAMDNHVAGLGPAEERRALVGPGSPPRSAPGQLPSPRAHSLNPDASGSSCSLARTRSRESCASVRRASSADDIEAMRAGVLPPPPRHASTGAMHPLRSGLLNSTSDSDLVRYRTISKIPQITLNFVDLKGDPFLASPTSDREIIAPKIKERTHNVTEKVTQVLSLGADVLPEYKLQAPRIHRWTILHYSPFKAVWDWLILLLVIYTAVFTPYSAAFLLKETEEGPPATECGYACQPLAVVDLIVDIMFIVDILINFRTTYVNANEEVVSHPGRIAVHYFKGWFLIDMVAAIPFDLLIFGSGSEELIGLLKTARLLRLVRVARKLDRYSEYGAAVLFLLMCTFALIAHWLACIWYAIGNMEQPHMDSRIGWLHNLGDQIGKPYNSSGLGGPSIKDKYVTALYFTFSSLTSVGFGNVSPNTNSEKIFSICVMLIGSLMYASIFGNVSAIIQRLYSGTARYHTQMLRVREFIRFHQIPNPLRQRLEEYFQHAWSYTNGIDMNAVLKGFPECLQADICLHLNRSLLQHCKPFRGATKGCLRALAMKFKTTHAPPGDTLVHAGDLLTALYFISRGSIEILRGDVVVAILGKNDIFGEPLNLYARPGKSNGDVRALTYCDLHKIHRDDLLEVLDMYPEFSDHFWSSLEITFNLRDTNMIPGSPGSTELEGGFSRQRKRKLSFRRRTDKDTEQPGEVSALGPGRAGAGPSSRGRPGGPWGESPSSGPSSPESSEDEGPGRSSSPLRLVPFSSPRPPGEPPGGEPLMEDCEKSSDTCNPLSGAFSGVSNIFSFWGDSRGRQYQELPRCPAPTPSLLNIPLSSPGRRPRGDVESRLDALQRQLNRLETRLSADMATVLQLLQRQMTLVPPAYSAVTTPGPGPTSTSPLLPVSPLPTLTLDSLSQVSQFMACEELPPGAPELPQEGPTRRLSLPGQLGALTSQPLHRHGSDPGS
Outline: (§3)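 Single-concentration screen at 1 µM. Percent inhibition was measured by competitive displacement of each target's radioligand.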

[10] = molecular target: Sodium-dependent serotonin transporter (Homo sapiens) (UniProt P31645); experiment: Inhibition of SERT at 1 uM by radioligand displacement assay; outline: as §3
Sequence of Sodium-dependent serotonin transporter (Homo sapiens) (P31645 whole entry, looked up): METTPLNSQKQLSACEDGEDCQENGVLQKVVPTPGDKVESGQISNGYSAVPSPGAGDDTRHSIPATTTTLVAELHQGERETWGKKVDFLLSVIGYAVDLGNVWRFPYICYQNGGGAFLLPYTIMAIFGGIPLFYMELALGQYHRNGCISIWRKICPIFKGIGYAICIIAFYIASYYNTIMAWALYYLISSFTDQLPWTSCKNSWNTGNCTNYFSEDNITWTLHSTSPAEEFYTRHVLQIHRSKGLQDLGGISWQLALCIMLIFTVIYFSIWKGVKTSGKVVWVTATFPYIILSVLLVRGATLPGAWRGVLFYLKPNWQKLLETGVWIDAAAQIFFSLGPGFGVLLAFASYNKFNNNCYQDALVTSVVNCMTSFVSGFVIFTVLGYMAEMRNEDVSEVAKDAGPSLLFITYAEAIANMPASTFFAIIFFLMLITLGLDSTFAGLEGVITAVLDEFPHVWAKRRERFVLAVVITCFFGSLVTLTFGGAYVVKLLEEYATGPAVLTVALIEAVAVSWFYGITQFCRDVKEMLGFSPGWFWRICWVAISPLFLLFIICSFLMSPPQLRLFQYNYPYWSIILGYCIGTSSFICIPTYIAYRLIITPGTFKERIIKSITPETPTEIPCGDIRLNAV

[11] = molecular target: Histamine H1 receptor (Homo sapiens) (UniProt P35367); experiment: Inhibition of histamine H1 receptor at 1 uM by radioligand displacement assay; outline: as §3
[12] = molecular target: Sodium-dependent noradrenaline transporter (Homo sapiens) (UniProt P23975); experiment: Inhibition of NET at 1 uM by radioligand displacement assay; outline: as §3
Sequence of Sodium-dependent noradrenaline transporter (Homo sapiens) (P23975 whole entry): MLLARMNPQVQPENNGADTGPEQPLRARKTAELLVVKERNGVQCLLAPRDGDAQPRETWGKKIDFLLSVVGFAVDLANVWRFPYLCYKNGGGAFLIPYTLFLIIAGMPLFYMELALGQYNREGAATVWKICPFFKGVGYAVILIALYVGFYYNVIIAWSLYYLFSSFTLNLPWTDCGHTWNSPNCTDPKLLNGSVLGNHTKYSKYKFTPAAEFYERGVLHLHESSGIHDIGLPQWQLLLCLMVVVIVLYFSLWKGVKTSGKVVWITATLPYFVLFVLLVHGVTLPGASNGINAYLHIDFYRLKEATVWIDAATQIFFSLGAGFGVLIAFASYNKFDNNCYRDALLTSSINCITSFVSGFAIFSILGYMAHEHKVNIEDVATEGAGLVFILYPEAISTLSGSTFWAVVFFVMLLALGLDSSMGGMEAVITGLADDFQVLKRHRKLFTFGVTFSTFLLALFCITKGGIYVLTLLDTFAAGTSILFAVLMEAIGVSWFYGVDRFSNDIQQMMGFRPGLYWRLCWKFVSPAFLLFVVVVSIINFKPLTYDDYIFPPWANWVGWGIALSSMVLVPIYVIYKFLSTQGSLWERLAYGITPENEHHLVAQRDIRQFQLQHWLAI

[13] = molecular target: D(3) dopamine receptor (Homo sapiens) (UniProt P35462); experiment: Inhibition of dopamine D3 receptor at 1 uM by radioligand displacement assay; outline: as §3
Sequence of D(3) dopamine receptor (Homo sapiens) (P35462 whole entry): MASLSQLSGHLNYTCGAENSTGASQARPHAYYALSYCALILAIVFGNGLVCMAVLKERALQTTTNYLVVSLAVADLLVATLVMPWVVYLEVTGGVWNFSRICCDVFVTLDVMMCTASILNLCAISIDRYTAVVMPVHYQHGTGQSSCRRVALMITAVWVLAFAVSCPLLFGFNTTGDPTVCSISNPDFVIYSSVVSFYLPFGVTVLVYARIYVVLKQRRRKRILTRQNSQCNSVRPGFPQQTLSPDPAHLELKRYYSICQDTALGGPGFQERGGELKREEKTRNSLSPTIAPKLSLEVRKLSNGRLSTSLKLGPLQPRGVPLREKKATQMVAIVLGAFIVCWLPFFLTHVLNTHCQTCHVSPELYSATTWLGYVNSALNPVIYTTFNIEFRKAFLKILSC

[14] = molecular target: Sodium-dependent dopamine transporter (Homo sapiens) (UniProt Q01959); experiment: Inhibition of DAT at 1 uM by radioligand displacement assay; outline: as §3
Sequence of Sodium-dependent dopamine transporter (Homo sapiens) (Q01959 whole entry): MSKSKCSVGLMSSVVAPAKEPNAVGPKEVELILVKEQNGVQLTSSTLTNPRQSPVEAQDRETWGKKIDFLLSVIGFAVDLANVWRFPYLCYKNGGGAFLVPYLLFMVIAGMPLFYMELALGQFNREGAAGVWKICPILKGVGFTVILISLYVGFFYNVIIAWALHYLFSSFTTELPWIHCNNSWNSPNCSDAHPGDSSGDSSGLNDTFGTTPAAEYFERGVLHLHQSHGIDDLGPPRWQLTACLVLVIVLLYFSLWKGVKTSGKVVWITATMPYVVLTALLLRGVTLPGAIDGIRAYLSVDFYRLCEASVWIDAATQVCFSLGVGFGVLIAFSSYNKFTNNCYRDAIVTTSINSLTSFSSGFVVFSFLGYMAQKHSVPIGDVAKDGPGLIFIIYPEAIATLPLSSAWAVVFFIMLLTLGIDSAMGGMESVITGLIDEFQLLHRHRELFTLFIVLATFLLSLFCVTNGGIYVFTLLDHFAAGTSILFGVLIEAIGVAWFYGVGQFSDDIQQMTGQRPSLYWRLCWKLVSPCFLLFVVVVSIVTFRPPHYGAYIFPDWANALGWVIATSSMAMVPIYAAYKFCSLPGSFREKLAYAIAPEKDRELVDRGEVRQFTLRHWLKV

[15] = molecular target: D(2) dopamine receptor (Homo sapiens) (UniProt P14416); experiment: Inhibition of dopamine D2 receptor at 1 uM by radioligand displacement assay; outline: as §3
Sequence of D(2) dopamine receptor (Homo sapiens) (P14416 whole entry): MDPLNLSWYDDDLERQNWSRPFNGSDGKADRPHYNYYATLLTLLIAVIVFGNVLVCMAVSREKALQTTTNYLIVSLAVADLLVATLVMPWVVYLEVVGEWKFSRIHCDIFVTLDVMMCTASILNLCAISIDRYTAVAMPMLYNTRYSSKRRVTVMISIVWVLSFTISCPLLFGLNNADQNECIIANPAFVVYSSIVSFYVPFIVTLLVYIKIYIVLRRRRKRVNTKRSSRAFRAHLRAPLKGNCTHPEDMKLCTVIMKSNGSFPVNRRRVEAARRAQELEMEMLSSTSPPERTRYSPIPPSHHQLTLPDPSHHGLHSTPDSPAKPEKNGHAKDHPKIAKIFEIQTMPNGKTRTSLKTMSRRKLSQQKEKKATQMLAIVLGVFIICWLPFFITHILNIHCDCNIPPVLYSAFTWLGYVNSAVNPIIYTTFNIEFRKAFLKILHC

[16] = molecular target: T1, 5-hydroxytryptamine receptor 3A (Homo sapiens) (UniProt P46098); experiment: Inhibition of 5HT3 receptor at 1 uM by radioligand displacement assay; outline: as §3
T1 sequence (whole entry): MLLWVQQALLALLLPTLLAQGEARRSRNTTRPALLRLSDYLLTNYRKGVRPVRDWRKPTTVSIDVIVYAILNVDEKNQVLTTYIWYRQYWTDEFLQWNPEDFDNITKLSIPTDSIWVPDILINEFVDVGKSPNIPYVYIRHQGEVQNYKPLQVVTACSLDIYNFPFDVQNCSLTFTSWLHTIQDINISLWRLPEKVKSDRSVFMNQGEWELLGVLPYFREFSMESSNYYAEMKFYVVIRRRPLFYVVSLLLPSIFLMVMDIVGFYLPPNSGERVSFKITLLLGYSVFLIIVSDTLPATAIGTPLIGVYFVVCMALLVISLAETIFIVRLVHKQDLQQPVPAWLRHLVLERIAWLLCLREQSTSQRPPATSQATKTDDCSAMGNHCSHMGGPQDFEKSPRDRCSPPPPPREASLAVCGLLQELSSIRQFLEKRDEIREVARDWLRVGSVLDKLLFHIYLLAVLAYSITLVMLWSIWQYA

[17] = molecular target: 5-hydroxytryptamine receptor 2A (Homo sapiens) (UniProt P28223); experiment: Inhibition of 5HT2A receptor at 1 uM by radioligand displacement assay; outline: as §3
Sequence of 5-hydroxytryptamine receptor 2A (Homo sapiens) (P28223 whole entry): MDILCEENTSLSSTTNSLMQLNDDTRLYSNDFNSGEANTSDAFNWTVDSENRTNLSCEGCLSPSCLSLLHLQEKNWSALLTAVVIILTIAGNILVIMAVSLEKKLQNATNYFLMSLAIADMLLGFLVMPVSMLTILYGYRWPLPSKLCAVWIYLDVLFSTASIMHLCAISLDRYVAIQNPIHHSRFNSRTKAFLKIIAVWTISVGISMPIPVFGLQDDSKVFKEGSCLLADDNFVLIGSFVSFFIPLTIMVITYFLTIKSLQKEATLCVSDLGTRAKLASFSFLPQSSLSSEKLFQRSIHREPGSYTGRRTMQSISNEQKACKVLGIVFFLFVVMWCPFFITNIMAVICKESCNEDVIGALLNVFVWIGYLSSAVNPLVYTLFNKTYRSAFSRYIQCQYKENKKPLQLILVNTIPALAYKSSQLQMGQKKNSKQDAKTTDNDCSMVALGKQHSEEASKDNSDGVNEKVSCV

[18] = molecular target: T2, 5-hydroxytryptamine receptor 6 (Homo sapiens, UniProt P50406); experiment: Antagonist activity at recombinant human 5HT6 receptor expressed in CHO cells assessed as inhibition of 5HT-stimulated cAMP accumulation after 4 hrs by luciferase reporter gene assay relative to control; type: functional, cell-based
T2 sequence (P50406 whole entry): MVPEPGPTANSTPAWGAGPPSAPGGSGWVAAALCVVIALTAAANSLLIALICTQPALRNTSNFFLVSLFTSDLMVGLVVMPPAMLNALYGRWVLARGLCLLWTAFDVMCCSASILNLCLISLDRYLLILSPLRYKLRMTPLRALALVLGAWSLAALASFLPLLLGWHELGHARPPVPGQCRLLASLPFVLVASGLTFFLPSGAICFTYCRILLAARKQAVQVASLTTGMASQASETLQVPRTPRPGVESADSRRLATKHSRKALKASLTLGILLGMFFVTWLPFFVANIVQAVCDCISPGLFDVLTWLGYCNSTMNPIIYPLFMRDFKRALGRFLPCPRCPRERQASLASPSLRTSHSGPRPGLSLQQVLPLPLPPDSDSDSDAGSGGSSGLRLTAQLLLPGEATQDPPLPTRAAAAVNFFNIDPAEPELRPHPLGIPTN

[19] = molecular target: T2, 5-hydroxytryptamine receptor 6; experiment: Antagonist activity at recombinant human 5HT6 receptor expressed in CHO cells assessed as inhibition of 5HT-stimulated cAMP accumulation after 4 hrs by luciferase reporter gene assay; type: functional, cell-based
Outline: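 Functional antagonism measured in a non-radioactive CHO cell-based assay as inhibition of 5-HT-stimulated cAMP accumulation. IC50 was derived from this inhibition, and Kb values were determined in the same cell-based format. IC50 and Kb are each the mean of two experiments.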

[20] = molecular target: T2, 5-hydroxytryptamine receptor 6; experiment: Displacement of [3H]-LSD from cloned human 5HT6 receptor expressed in HEK293 cells; type: cell-based
Outline: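 Human recombinant 5-HT6 receptor expressed in HEK293 cells. Radioligand [3H]-LSD (60–80 Ci/mmol) at 1.5 nM final. Methiothepin mesylate defined non-specific binding and served as reference. Ki values are the average of duplicate determinations, run under a contract lab's standard protocol.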

[21] = molecular target: T3, Alpha-1B adrenergic receptor (Homo sapiens) (UniProt P35368); experiment: Inhibition of adrenergic alpha1B receptor at 1 uM by radioligand displacement assay; outline: as §3
T3 sequence (whole entry): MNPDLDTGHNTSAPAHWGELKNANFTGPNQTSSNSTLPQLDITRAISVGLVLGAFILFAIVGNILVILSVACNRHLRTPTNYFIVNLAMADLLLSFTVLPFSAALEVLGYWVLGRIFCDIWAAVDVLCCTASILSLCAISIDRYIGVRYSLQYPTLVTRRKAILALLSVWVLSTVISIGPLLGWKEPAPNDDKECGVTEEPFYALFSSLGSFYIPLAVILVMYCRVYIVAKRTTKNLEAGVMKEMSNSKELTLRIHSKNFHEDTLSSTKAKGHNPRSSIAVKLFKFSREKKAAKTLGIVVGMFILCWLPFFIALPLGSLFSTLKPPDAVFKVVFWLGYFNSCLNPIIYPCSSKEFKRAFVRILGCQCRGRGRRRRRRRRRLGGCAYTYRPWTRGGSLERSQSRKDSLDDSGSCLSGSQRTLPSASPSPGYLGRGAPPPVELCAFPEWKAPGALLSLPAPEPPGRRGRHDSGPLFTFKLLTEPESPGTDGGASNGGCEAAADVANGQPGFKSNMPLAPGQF

[22] = Half life in Wistar rat at 10 mg/kg, po; type: ADME, organism-based; set-up: dose 10 mg/kg, route oral; settings: in vivo; outline: as §1
Rattus norvegicus = experiment: Cognitive enhancing effect in Wistar rat assessed as reversal of time delay-induced memory deficit at 10 mg/kg, po after 60 mins by object recognition test; type: functional, organism-based; set-up: dose 10 mg/kg
Outline: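 Object recognition task in rats. Drug or vehicle (PEG 400 50% v/v, 1 mL/kg) was given orally 60 min before testing, at 10 mg/kg. n = 6–9 per group.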

[23] = Ratio of drug level in brain to plasma at steady state in Wistar rat at 10 mg/kg, po after 1 hr; type: ADME, organism-based; set-up: dose 10 mg/kg, route oral; settings: read-out: BPR

| SMILES | AUC(0-t) [1] [ng·h/mL] | bioavailability [2] [%] | Tmax [3] [h] | Cmax [4] [ng/mL] | clearance [5] [mL/min/kg] | Vd [6] [L/kg] | half-life [7] [h] | metabolised at 0.5 h, 2.5 µM [8] [%] | metabolised at 0.5 h, 2.5 µM [9] [%] | pIC50 (Cytochrome P450 2D6) | inhibition [10] [%] | inhibition [11] [%] | inhibition [12] [%] | inhibition [13] [%] | inhibition [14] [%] | inhibition [15] [%] | inhibition [16] [%] | inhibition [17] [%] | inhibition [21] [%] | inhibition at 1 µM (hERG (KCNH2)) [%] | further results |
| --- | --- | --- | --- | --- | --- | --- | --- | --- | --- | --- | --- | --- | --- | --- | --- | --- | --- | --- | --- | --- | --- |
| CN1CCN(Cc2cccc3c2ccn3S(=O)(=O)c2ccccc2Br)CC1 | 217 | 29 | 1.83 | 60 | 220 | 32.6 | 1.76 | 100 | 90 | 4.71 | 4.62 | 9.48 | 10.8 | 27.8 | 3.66 | 11.1 | 18.8 | 24 | 2.26 | 15.8 | half-life [22]: 3.17 h; Activity (Rattus norvegicus): Active; Kp at 1 h [23]: 20.3; Imax [18]: 100%; pIC50 [19]: 6.87; Kb [19]: 0.59 nM |
| O=S(=O)(c1ccccc1Br)n1ccc2c(CN3CCNCC3)cccc21 | – | – | – | – | – | – | – | – | – | – | 8.47 | 9.82 | 6.28 | 8.31 | 5.23 | 12.8 | 18 | 18.7 | 1.13 | 24.5 | pKi [20]: 8.55 |

Further lines, with some results ahead:

| AUC(0-t) [1] [ng·h/mL] | bioavailability [2] [%] | Tmax [3] [h] | Cmax [4] [ng/mL] | clearance [5] [mL/min/kg] | Vd [6] [L/kg] | half-life [7] [h] | metabolised at 0.5 h, 2.5 µM [8] [%] | metabolised at 0.5 h, 2.5 µM [9] [%] | pIC50 (Cytochrome P450 2D6) | inhibition [10] [%] | inhibition [11] [%] | inhibition [12] [%] | inhibition [13] [%] | inhibition [14] [%] | inhibition [15] [%] | inhibition [16] [%] | inhibition [17] [%] | inhibition [21] [%] | SMILES | inhibition at 1 µM (hERG (KCNH2)) [%] | further results |
| --- | --- | --- | --- | --- | --- | --- | --- | --- | --- | --- | --- | --- | --- | --- | --- | --- | --- | --- | --- | --- | --- |
| 23 | 2 | 1.08 | 7.6 | 152 | 19.4 | 1.53 | 100 | 47 | 4.77 | 2.85 | 10.1 | 10.2 | 22.6 | 3.92 | 7.26 | 6.73 | 10.9 | 0.99 | CN1CCN(Cc2cccc3c2ccn3S(=O)(=O)c2ccccc2)CC1 | 21.1 | pIC50 (Cytochrome P450 3A4): 4.52; Imax [18]: 99%; pIC50 [19]: 6.63; Kb [19]: 1.02 nM; pKi [20]: 8.49 |
| – | – | – | – | – | – | – | – | – | – | 1.51 | 9.33 | 13.5 | 28.5 | 20.4 | 12.9 | 19.9 | 17.7 | 0.78 | CN1CCN(Cc2cccc3c2c(Cl)cn3S(=O)(=O)c2cccc(Cl)c2)CC1 | 20.2 | – |
| – | – | – | – | – | – | – | – | – | – | 5.27 | 2.38 | 6.78 | 35.7 | 3.53 | 5.01 | 8.93 | 19.3 | 2.17 | CN1CCN(Cc2cccc3c2c(Br)cn3S(=O)(=O)c2ccccc2)CC1 | 23 | – |
